Data published in ChEMBL document CHEMBL1177699, “Identification and functional characterization of a stable, centrally active derivative of the neurotensin (8-13) fragment as a potential first-in-class analgesic” (J Med Chem, 2010).
Calls of active or inactive are those of the source. Numbered stars: 1 amine (or outer) side, 2 acyl side, 3 side chain; on linkers, the order of the positions; unused ones are H or OH. Square brackets hold non-standard residues; d marks the D form. Peptide text beside a SMILES is read from it. * marks the point of attachment. Pentanoyl(5-guanidino) = NC(N)=NCCCCC(=O)*; Ava(2S-Me) = C[C@@H](CCCN[*:1])C(=O)[*:2]; X21 = CC/N=C(\NCC)NCCC[C@H](C)C(=O)*; X27 = C[C@@H](CCCN1CCN(C)C1=N)C(=O)*; X9 = C[C@@H](CCCC[N+](C)(C)C)C(=O)*; X28 = C/N=C(\NC)NCCC[C@H](C)C(=O)*; X17 = C[C@@H](CCCN1CCNC1=N)C(=O)*; X25 = C[C@@H](CCCNC1=NCCN1)C(=O)*; X23 = CCNC(=N)NCCC[C@H](C)C(=O)*; X10 = C[C@@H](CCCCCN(C)C)C(=O)*; X14 = CNC(=N)NCCC[C@H](C)C(=O)*; X8 = C[C@@H](CCCNC(=N)N)C(=O)*; X32 = C[N+](C)(C)CCCCCCC(=O)*; Tle = CC(C)(C)[C@H](N)C(=O)O; X12 = CNCCCCC[C@H](C)C(=O)*; X22 = C[N+](C)(C)CCCCC(=O)*; X24 = C[C@@H](CCCCN)C(=O)*; X26 = CNCCCC[C@H](C)C(=O)*; X7 = C/N=C(\NC)NCCCCC(=O)*; X18 = N=C1NCCN1CCCCC(=O)*; X31 = CCNC(=N)NCCCCC(=O)*; X20 = CNC(=N)NCCCCC(=O)*; X3 = CNCCC[C@H](C)C(=O)*; X19 = CN(C)CCCCC(=O)*; Ahp = NCCCCCCC(=O)O; Ahx = NCCCCCC(=O)O

Key:
Rattus norvegicus [1] = assay: Analgesic activity in Sprague-Dawley rat assessed as tiem at which maximal effect was maintained at 5 mg/kg, ip by hot plate assay; format: functional, organism-based; design: dose 5 mg/kg
Method in brief: (§1)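 Male Sprague-Dawley rats (240–280 g), 10 mg/kg i.p. (morphine 5 mg/kg, saline controls). Hotplate held at 53.0±0.2°C; latency to hind-paw lift, nibble or shake at serial time points, 30 s cut-off. %MPE from pre- and post-drug latencies; endpoints are maximal %MPE, duration at 100% MPE and area under the response curve. n ≥ 6.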

Rattus norvegicus [2] = assay: Analgesic activity in Sprague-Dawley rat assessed as maximal possible effect paw at 10 mg/kg, ip by hot plate assay; format: functional; conditions: route intraperitoneal; method in brief: as §1
Rattus norvegicus [3] = assay: Analgesic activity in ip dosed Sprague-Dawley rat assessed as paw withdrawal latency by hot plate assay; format: functional; method in brief: as §1

Compound	Activity (Rattus norvegicus [1])	MPE (Rattus norvegicus [2])	Duration at 100% MPE (Rattus norvegicus [3])
CN1CC[C@]23c4c5ccc(O)c4O[C@H]2[C@@H](O)C=C[C@H]3[C@H]1C5	Active		
CC(C)C[C@H](NC(=O)[C@@H](NC(=O)[C@H](Cc1ccc(O)cc1)NC(=O)[C@@H]1CCCN1C(=O)[C@H](CCCNC(=N)N)NC(=O)[C@@H](C)CCCN1CCNC1=N)C(C)(C)C)C(=O)O (X17-RPY[Tle]L-OH)		55%	0 min
CCNC(=N)NCCC[C@H](C)C(=O)N[C@@H](CCCNC(=N)N)C(=O)N1CCC[C@H]1C(=O)N[C@@H](Cc1ccc(O)cc1)C(=O)N[C@H](C(=O)N[C@@H](CC(C)C)C(=O)O)C(C)(C)C (X23-RPY[Tle]L-OH)		74.48%	0 min
CNC(=N)NCCC[C@H](C)C(=O)N[C@@H](CCCNC(=N)N)C(=O)N1CCC[C@H]1C(=O)N[C@@H](Cc1ccc(O)cc1)C(=O)N[C@H](C(=O)N[C@@H](CC(C)C)C(=O)O)C(C)(C)C (X14-RPY[Tle]L-OH)		100%	75 min
CC(C)C[C@H](NC(=O)[C@@H](NC(=O)[C@H](Cc1ccc(O)cc1)NC(=O)[C@@H]1CCCN1C(=O)[C@H](CCCNC(=N)N)NC(=O)CCCCN(C)C)C(C)(C)C)C(=O)O (X19-RPY[Tle]L-OH)		100%	90 min
CC(C)C[C@H](NC(=O)[C@@H](NC(=O)[C@H](Cc1ccc(O)cc1)NC(=O)[C@@H]1CCCN1C(=O)[C@H](CCCNC(=N)N)NC(=O)CCCC[N+](C)(C)C)C(C)(C)C)C(=O)O.[Cl-] (X22-RPY[Tle]L-OH)		100%	60 min
C/N=C(\NC)NCCCCC(=O)N[C@@H](CCCNC(=N)N)C(=O)N1CCC[C@H]1C(=O)N[C@@H](Cc1ccc(O)cc1)C(=O)N[C@H](C(=O)N[C@@H](CC(C)C)C(=O)O)C(C)(C)C (X7-RPY[Tle]L-OH)		92.28%	0 min
CC(C)C[C@H](NC(=O)[C@@H](NC(=O)[C@H](Cc1ccc(O)cc1)NC(=O)[C@@H]1CCCN1C(=O)[C@H](CCCNC(=N)N)NC(=O)[C@@H](C)CCCNC1=NCCN1)C(C)(C)C)C(=O)O (X25-RPY[Tle]L-OH)		79.31%	0 min
CCNC(=N)NCCCCC(=O)N[C@@H](CCCNC(=N)N)C(=O)N1CCC[C@H]1C(=O)N[C@@H](Cc1ccc(O)cc1)C(=O)N[C@H](C(=O)N[C@@H](CC(C)C)C(=O)O)C(C)(C)C (X31-RPY[Tle]L-OH)		37.36%	0 min
CC(C)C[C@H](NC(=O)[C@@H](NC(=O)[C@H](Cc1ccc(O)cc1)NC(=O)[C@@H]1CCCN1C(=O)[C@H](CCCNC(=N)N)NC(=O)[C@@H](C)CCCN1CCN(C)C1=N)C(C)(C)C)C(=O)O (X27-RPY[Tle]L-OH)		76.07%	0 min
CC(C)C[C@H](NC(=O)[C@@H](NC(=O)[C@H](Cc1ccc(O)cc1)NC(=O)[C@@H]1CCCN1C(=O)[C@H](CCCNC(=N)N)NC(=O)[C@@H](C)CCCCN)C(C)(C)C)C(=O)O (X24-RPY[Tle]L-OH)		86%	0 min
CC(C)C[C@H](NC(=O)[C@@H](NC(=O)[C@H](Cc1ccc(O)cc1)NC(=O)[C@@H]1CCCN1C(=O)[C@H](CCCNC(=N)N)NC(=O)[C@@H](C)CCCNC(=N)N)C(C)(C)C)C(=O)O (X8-RPY[Tle]L-OH)		48.52%	0 min
CC(C)C[C@H](NC(=O)[C@@H](NC(=O)[C@H](Cc1ccc(O)cc1)NC(=O)[C@@H]1CCCN1C(=O)[C@H](CCCNC(=N)N)NC(=O)CCCCCCN)C(C)(C)C)C(=O)O (H-[Ahp]RPY[Tle]L-OH)		100%	60 min
CC(C)C[C@H](NC(=O)[C@@H](NC(=O)[C@H](Cc1ccc(O)cc1)NC(=O)[C@@H]1CCCN1C(=O)[C@H](CCCNC(=N)N)NC(=O)[C@@H](C)CCCCCN(C)C)C(C)(C)C)C(=O)O (X10-RPY[Tle]L-OH)		60.94%	0 min
CC(C)C[C@H](NC(=O)[C@@H](NC(=O)[C@H](Cc1ccc(O)cc1)NC(=O)[C@@H]1CCCN1C(=O)[C@H](CCCNC(=N)N)NC(=O)CCCCNC(=N)N)C(C)(C)C)C(=O)O ({Pentanoyl(5-guanidino)}-RPY[Tle]L-OH)		50.86%	0 min
CNCCCC[C@H](C)C(=O)N[C@@H](CCCNC(=N)N)C(=O)N1CCC[C@H]1C(=O)N[C@@H](Cc1ccc(O)cc1)C(=O)N[C@H](C(=O)N[C@@H](CC(C)C)C(=O)O)C(C)(C)C (X26-RPY[Tle]L-OH)		55.8%	0 min
CNCCCCC[C@H](C)C(=O)N[C@@H](CCCNC(=N)N)C(=O)N1CCC[C@H]1C(=O)N[C@@H](Cc1ccc(O)cc1)C(=O)N[C@H](C(=O)N[C@@H](CC(C)C)C(=O)O)C(C)(C)C (X12-RPY[Tle]L-OH)		100%	75 min
CC(C)C[C@H](NC(=O)[C@@H](NC(=O)[C@H](Cc1ccc(O)cc1)NC(=O)[C@@H]1CCCN1C(=O)[C@H](CCCNC(=N)N)NC(=O)CCCCCC[N+](C)(C)C)C(C)(C)C)C(=O)O.[Cl-] (X32-RPY[Tle]L-OH)		55.7%	0 min
CC(C)C[C@H](NC(=O)[C@@H](NC(=O)[C@H](Cc1ccc(O)cc1)NC(=O)[C@@H]1CCCN1C(=O)[C@H](CCCNC(=N)N)NC(=O)CCCCCN)C(C)(C)C)C(=O)O (H-[Ahx]RPY[Tle]L-OH)		48%	0 min
CC(C)C[C@H](NC(=O)[C@@H](NC(=O)[C@H](Cc1ccc(O)cc1)NC(=O)[C@@H]1CCCN1C(=O)[C@H](CCCNC(=N)N)NC(=O)CCCCN1CCNC1=N)C(C)(C)C)C(=O)O (X18-RPY[Tle]L-OH)		82.8%	0 min
CNCCC[C@H](C)C(=O)N[C@@H](CCCNC(=N)N)C(=O)N1CCC[C@H]1C(=O)N[C@@H](Cc1ccc(O)cc1)C(=O)N[C@H](C(=O)N[C@@H](CC(C)C)C(=O)O)C(C)(C)C (X3-RPY[Tle]L-OH)		82.4%	0 min
CC(C)C[C@H](NC(=O)[C@@H](NC(=O)[C@H](Cc1ccc(O)cc1)NC(=O)[C@@H]1CCCN1C(=O)[C@H](CCCNC(=N)N)NC(=O)[C@@H](C)CCCN)C(C)(C)C)C(=O)O ({Ava(2S-Me)}-RPY[Tle]L-OH)		89.4%	0 min
CC(C)C[C@H](NC(=O)[C@@H](NC(=O)[C@H](Cc1ccc(O)cc1)NC(=O)[C@@H]1CCCN1C(=O)[C@H](CCCNC(=N)N)NC(=O)[C@@H](C)CCCC[N+](C)(C)C)C(C)(C)C)C(=O)O.[Cl-] (X9-RPY[Tle]L-OH)		67.2%	15 min
C/N=C(\NC)NCCC[C@H](C)C(=O)N[C@@H](CCCNC(=N)N)C(=O)N1CCC[C@H]1C(=O)N[C@@H](Cc1ccc(O)cc1)C(=O)N[C@H](C(=O)N[C@@H](CC(C)C)C(=O)O)C(C)(C)C (X28-RPY[Tle]L-OH)		63.3%	0 min
CC/N=C(\NCC)NCCC[C@H](C)C(=O)N[C@@H](CCCNC(=N)N)C(=O)N1CCC[C@H]1C(=O)N[C@@H](Cc1ccc(O)cc1)C(=O)N[C@H](C(=O)N[C@@H](CC(C)C)C(=O)O)C(C)(C)C (X21-RPY[Tle]L-OH)		10%	0 min
CNC(=N)NCCCCC(=O)N[C@@H](CCCNC(=N)N)C(=O)N1CCC[C@H]1C(=O)N[C@@H](Cc1ccc(O)cc1)C(=O)N[C@H](C(=O)N[C@@H](CC(C)C)C(=O)O)C(C)(C)C (X20-RPY[Tle]L-OH)		100%	75 min
